The record followed here is ChEMBL document CHEMBL3243979, “Syntheses of N-substituted 2(3,4)-pyridylcarboxylic acid hydrazides with analgesic and antiinflammatory activity” (1979).

Holding throughout (type): functional
The test system of test [1] is Mus musculus. Put plainly: Analgesic activity in Swiss albino mouse assessed as inhibition of phenyl-p-benzoquinone-induced writhing at 128 mg/kg, sc administered 30 mins prior challenge relative to vehicle-treated control. Conditions: route subcutaneous. The method in brief: (§1)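 Male Swiss albino mice, 18–22 g, five per group. Compound suspended in physiological saline with Tween 80 and given sc. At 30 min, 0.03% phenyl-p-benzoquinone given ip at 0.1 mL/10 g body weight. Total writhes per animal counted against a vehicle-treated control group. % change = (treated writhes/control writhes) × 100 − 100.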
(In general: Writhing tests count abdominal constrictions after an irritant is injected.)

Test [2] concerns Rattus norvegicus. Put plainly: Antiinflammatory activity in Sprague-Dawley rat assessed as inhibition of carrageenan-induced paw edema at 128 mg/kg, sc administered post-challenge measured at 3 hrs post compound treatment relative to vehicle-treated control. As to conditions: route subcutaneous. On the technique in general: Carrageenan injected into the paw causes an acute inflammation.

The subject of test [3] is Rattus norvegicus. Description: Antiinflammatory activity in Sprague-Dawley rat assessed as inhibition of carrageenan-induced paw edema at 128 mg/kg, sc administered post-challenge measured at 5 hrs post compound treatment relative to vehicle-treated control. Conditions: route subcutaneous.
In test [4] the test system is Rattus norvegicus. Description: Antiinflammatory activity in Sprague-Dawley rat assessed as inhibition of carrageenan-induced paw edema at 64 mg/kg, […] measured at 3 hrs post compound treatment relative to vehicle-treated control. As to conditions: sc, route subcutaneous.
Test [5] deals with Rattus norvegicus. Put plainly: Antiinflammatory activity in Sprague-Dawley rat assessed as inhibition of carrageenan-induced paw edema at 64 mg/kg, sc administered post-challenge measured at 5 hrs post compound treatment relative to vehicle-treated control. As to conditions: route subcutaneous.
Test [6] has as its system Mus musculus. Put plainly: Analgesic activity in Swiss albino mouse assessed as inhibition of phenyl-p-benzoquinone-induced writhing at 11.8 mg/kg, sc administered 30 mins prior challenge relative to vehicle-treated control. As to conditions: route subcutaneous. In outline:
as §1

Test [7] has as its system Rattus norvegicus. Description: Antiinflammatory activity in Sprague-Dawley rat assessed as inhibition of carrageenan-induced paw edema at 120 mg/kg, […] measured at 3 hrs post compound treatment relative to vehicle-treated control. As to conditions: sc, route subcutaneous.
Test [8] has as its system Rattus norvegicus. Put plainly: Antiinflammatory activity in Sprague-Dawley rat assessed as inhibition of carrageenan-induced paw edema at 120 mg/kg, sc administered post-challenge measured at 5 hrs post compound treatment relative to vehicle-treated control. As to conditions: route subcutaneous.
Test [9] has as its system Mus musculus. Description: Analgesic activity in Swiss albino mouse assessed as inhibition of phenyl-p-benzoquinone-induced writhing at 120 mg/kg, sc administered 30 mins prior challenge relative to vehicle-treated control. As to conditions: route subcutaneous. In outline: as §1
The test system of test [10] is Rattus norvegicus. Description: Antiinflammatory activity in Sprague-Dawley rat assessed as inhibition of carrageenan-induced paw edema at 100 mg/kg, […] measured at 3 hrs post compound treatment relative to vehicle-treated control. As to conditions: sc, route subcutaneous.
Test [11] deals with Rattus norvegicus. Description: Antiinflammatory activity in Sprague-Dawley rat assessed as inhibition of carrageenan-induced paw edema at 100 mg/kg, sc administered post-challenge measured at 5 hrs post compound treatment relative to vehicle-treated control. Conditions: route subcutaneous.
Test [12] relates to Mus musculus. Put plainly: Analgesic activity in Swiss albino mouse assessed as inhibition of phenyl-p-benzoquinone-induced writhing at 50 mg/kg, sc administered 30 mins prior challenge relative to vehicle-treated control. Conditions: route subcutaneous. In outline: as §1
Test [13] has as its system Rattus norvegicus. Description: Antiinflammatory activity in Sprague-Dawley rat assessed as inhibition of carrageenan-induced paw edema at 12 mg/kg, sc administered post-challenge measured at 3 hrs post compound treatment relative to vehicle-treated control. As to conditions: route subcutaneous.
For test [14], the system named is Rattus norvegicus. Description: Antiinflammatory activity in Sprague-Dawley rat assessed as inhibition of carrageenan-induced paw edema at 12 mg/kg, sc administered post-challenge measured at 5 hrs post compound treatment relative to vehicle-treated control. Conditions: route subcutaneous.
Test [15] concerns Mus musculus. Description: Analgesic activity in Swiss albino mouse assessed as inhibition of phenyl-p-benzoquinone-induced writhing at 56 mg/kg, sc administered 30 mins prior challenge relative to vehicle-treated control. Conditions: route subcutaneous. The method in brief: as §1

On to `O=C(NNC(=O)c1ccncc1)c1ccccc1`, for which the inhibition in vivo (usually the change of the read-out against control, counted positive when it falls) at 128 mg/kg amounted to 38.3% in the test on Mus musculus [1], 17% in the test with Rattus norvegicus [2] and 0% with Rattus norvegicus [3].
On to `O=C(NN1CCOCC1)c1cccnc1`, for which the results for the inhibition in vivo at 128 mg/kg with Mus musculus [1], in the test with Rattus norvegicus [2] and with Rattus norvegicus [3] were 6.7%, 50% and 17%, respectively.
Turning to `CN(C)NC(=O)c1cccnc1`, the inhibition in vivo at 128 mg/kg in the test on Mus musculus [1] was found to be 45%. The inhibition in vivo at 64 mg/kg in the test on Rattus norvegicus [4] and in the test with Rattus norvegicus [5] was 0% in each case.
Consider `O=C(NN1CCc2ccccc2C1)c1ccncc1`, for which the inhibition in vivo at 128 mg/kg with Mus musculus [1] was found to be 79%; in the test on Rattus norvegicus [2], 17%; in the test on Rattus norvegicus [3] it was 17%.
As for `CC(=O)N(NC(=O)c1ccncc1)C(C)=O`, the figures for the inhibition in vivo at 128 mg/kg in the test on Mus musculus [1], in the test with Rattus norvegicus [2] and in the test with Rattus norvegicus [3] were 32%, 50% and 17%, respectively.
On to `O=C(NNc1ccccn1)c1ccccn1`, for which, in the test on Mus musculus [6], the inhibition in vivo at 11.8 mg/kg was determined as 50%. Also, the inhibition in vivo at 120 mg/kg with Rattus norvegicus [7] and in the test with Rattus norvegicus [8] was 100% each time.
With `O=C(NNc1ccccn1)c1ccncc1`, the inhibition in vivo at 120 mg/kg with Mus musculus [9] stood at 0%. The figures for the inhibition in vivo at 100 mg/kg in the test on Rattus norvegicus [10] and with Rattus norvegicus [11] were 83% and 100%, respectively.
Taken in the same sequence, the figures for `O=C(NN(C(=O)c1ccncc1)c1ccccc1)c1ccncc1` were 84%, 34% and 34%.
On to `CC(=O)Oc1ccccc1C(=O)O` [ASPIRIN], for which the inhibition in vivo at 50 mg/kg in the test with Mus musculus [12] is 50%.
Take `COc1ccc2c(c1)c(CC(=O)O)c(C)n2C(=O)c1ccc(Cl)cc1` [INDOMETHACIN]: the inhibition in vivo at 12 mg/kg with Rattus norvegicus [13] stood at 17%; in the test with Rattus norvegicus [14], 83%.
As for `CCC(=O)O[C@](Cc1ccccc1)(c1ccccc1)[C@H](C)CN(C)C` [PROPOXYPHENE], the inhibition in vivo at 56 mg/kg in the test on Mus musculus [15] was determined as 50%.
